Test results published in ChEMBL document CHEMBL3751842, “Novel triazolothiadiazines act as potent anticancer agents in liver cancer cells through Akt and ASK-1 proteins” (Bioorg Med Chem, 2016).
Calls of active or inactive are those of the source. No cut-off for these calls is given here.

Assays:
[1] = Cytotoxicity against human HuH7 cells assessed as growth inhibition after 72 hrs by sulforhodamine B assay; assay type: functional, cell-based, Huh-7; conditions: Homo sapiens, Huh-7, 72 h; read-out: IC50
Method in brief: (§1)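 Cells were grown at 37°C, 5% CO2 in DMEM with 10% FBS. They were seeded at 1000–3000 cells/well, grown 24 h, then exposed to compound at 2.5–40 µM for 72 h. Cells were fixed in 10% TCA for 1 h at 4°C, stained with 0.4% SRB in 1% acetic acid for 10 min, and the dye solubilized in 10 mM Tris. Absorbance was read at 515 nm; runs were in triplicate; IC50 was calculated, with fits of R2 0.8–1 accepted.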

[2] = biological target: T1, Mitogen-activated protein kinase kinase kinase 5 (Homo sapiens) (UniProt Q99683); experiment: Activation of ASK1 in human Mahlavu cells assessed as SAPK/JNK phosphorylation after 24 to 48 hrs by Western blot analysis; assay type: cell-based
T1 sequence (whole entry): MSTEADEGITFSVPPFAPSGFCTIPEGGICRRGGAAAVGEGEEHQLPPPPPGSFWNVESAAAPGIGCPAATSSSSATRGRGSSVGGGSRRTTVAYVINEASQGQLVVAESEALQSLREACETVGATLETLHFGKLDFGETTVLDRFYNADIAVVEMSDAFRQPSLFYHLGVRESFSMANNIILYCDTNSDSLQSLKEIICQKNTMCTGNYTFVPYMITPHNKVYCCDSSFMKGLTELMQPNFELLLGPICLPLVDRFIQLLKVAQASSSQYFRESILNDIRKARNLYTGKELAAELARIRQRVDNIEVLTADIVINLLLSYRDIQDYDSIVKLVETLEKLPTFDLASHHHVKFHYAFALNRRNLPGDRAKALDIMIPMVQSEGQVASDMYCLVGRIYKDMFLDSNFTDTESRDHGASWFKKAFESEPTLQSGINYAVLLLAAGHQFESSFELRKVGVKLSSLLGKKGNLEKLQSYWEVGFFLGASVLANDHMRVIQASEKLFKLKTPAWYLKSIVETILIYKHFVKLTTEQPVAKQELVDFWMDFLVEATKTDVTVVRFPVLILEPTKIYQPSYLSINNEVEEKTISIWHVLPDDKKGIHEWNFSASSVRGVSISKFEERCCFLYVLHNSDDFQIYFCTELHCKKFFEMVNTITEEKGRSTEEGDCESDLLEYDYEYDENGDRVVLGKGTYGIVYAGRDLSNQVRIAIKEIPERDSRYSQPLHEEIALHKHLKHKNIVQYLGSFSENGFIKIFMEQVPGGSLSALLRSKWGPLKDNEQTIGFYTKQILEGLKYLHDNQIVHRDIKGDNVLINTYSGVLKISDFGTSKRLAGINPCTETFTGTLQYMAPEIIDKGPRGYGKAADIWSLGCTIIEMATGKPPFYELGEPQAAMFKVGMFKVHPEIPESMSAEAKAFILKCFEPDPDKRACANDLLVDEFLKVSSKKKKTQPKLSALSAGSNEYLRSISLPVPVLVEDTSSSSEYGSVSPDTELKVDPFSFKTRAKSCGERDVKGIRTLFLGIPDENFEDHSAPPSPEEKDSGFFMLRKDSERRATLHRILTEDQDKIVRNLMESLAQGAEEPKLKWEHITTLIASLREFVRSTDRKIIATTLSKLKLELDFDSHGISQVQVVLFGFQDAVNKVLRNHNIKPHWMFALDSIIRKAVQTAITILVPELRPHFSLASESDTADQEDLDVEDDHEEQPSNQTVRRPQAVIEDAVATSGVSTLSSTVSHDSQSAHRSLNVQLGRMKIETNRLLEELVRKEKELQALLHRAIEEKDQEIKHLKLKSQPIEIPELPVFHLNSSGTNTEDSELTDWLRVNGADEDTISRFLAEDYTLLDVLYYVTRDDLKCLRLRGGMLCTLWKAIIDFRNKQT
Method in brief: (§2)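 Cells were exposed to compound or DMSO control for 24 or 48 h. Lysates were loaded at […] protein per lane and immunoblotted with antibodies diluted 1:100 to 1:500 in 5% BSA-TBS-T. Targets were p-Akt (Ser473), Akt, p-GSK3-α/β (Ser21/9), GSK3-α/β, SAPK/JNK, p-SAPK/JNK (Thr183/Tyr185), PARP, p-β-catenin, β-catenin, cyclin D1, p-ASK1 (S83) and p-ASK1 (S966). Actin served as the loading control.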

[3] = Cytotoxicity against human Hep3B cells assessed as growth inhibition after 72 hrs by sulforhodamine B assay; assay type: functional, cell-based, Hep 3B2; conditions: Homo sapiens, Hep3B, 72 h; read-out: IC50; method in brief: as §1
[4] = biological target: T2, Catenin beta-1 (Homo sapiens) (UniProt P35222); experiment: Induction of beta-catenin phosphorylation in human Mahlavu cells after 24 to 48 hrs by Western blot analysis; assay type: cell-based; method in brief: as §2
T2 sequence (whole entry): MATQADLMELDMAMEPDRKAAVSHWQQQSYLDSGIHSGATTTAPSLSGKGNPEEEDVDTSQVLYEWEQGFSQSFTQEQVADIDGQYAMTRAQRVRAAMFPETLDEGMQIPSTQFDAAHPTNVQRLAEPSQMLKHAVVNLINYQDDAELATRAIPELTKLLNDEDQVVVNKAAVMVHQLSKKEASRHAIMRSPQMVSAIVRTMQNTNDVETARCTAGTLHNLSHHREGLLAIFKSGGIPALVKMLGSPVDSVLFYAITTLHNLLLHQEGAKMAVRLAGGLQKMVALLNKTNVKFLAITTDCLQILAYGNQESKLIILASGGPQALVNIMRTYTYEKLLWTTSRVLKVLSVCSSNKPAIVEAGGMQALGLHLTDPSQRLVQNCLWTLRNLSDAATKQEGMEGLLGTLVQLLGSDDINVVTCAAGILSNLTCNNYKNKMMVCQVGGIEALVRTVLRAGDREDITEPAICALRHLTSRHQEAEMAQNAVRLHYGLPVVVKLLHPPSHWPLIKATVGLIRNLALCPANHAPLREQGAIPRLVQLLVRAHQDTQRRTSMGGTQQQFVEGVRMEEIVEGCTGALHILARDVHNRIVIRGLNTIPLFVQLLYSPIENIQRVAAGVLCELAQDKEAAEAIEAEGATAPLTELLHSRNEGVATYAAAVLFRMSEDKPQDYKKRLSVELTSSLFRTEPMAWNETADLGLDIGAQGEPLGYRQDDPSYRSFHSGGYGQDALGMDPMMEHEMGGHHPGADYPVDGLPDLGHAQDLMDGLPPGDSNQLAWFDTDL

[5] = Cytotoxicity against human FOCUS cells assessed as growth inhibition after 72 hrs by sulforhodamine B assay; assay type: functional, cell-based; conditions: Homo sapiens, FOCUS, 72 h; read-out: IC50; method in brief: as §1
[6] = Cytotoxicity against human SNU475 cells assessed as growth inhibition after 72 hrs by sulforhodamine B assay; assay type: functional, cell-based, SNU-475; conditions: Homo sapiens, SNU-475, 72 h; read-out: IC50; method in brief: as §1
[7] = biological target: T1, Mitogen-activated protein kinase kinase kinase 5 (Homo sapiens); experiment: Activation of ASK1 in human HuH7 cells assessed as Ser966 phosphorylation after 24 to 48 hrs by Western blot analysis; assay type: cell-based; conditions: Huh-7; method in brief: as §2
[8] = tested on: Mahlavu; experiment: Induction of apoptosis in human Mahlavu cells assessed as PARP cleavage after 24 to 48 hrs by Western blot analysis; assay type: functional, cell-based; method in brief: as §2
[9] = biological target: T2, Catenin beta-1 (Homo sapiens); experiment: Induction of beta-catenin phosphorylation in human HuH7 cells after 24 to 48 hrs by Western blot analysis; assay type: cell-based; conditions: Huh-7; method in brief: as §2

| Activity [2] | Activity [4] | Activity [7] | Activity [9] | SMILES | IC50 [1] [µM] | IC50 [3] [µM] | IC50 [5] [µM] | IC50 [6] [µM] | Activity [8] |
| --- | --- | --- | --- | --- | --- | --- | --- | --- | --- |
| Active | Active | Active | Active | Cc1ccc(C2=Nn3c(nnc3C(C)c3ccc(CC(C)C)cc3)SC2)cc1 (stereo not drawn) | 5 | 5.3 | 6.8 | 8.7 | Active |
| Active | Active | Active | Active | COc1ccc(C2=Nn3c(nnc3C(C)c3ccc(CC(C)C)cc3)SC2)cc1 (stereo not drawn) | 3.7 | 6.5 | 2.4 | 8.5 | Active |
